The subject of one assay is MV4-11. The experiment in a line: Antiproliferative activity against human MV4-11 cells assessed as inhibition of cell growth incubated for 72 hrs by Celltiter-Glo luminescent assay. The class given is functional, cell-based. The note with it: MV4-11, 72 h. Summed up:
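Cells seeded in growth medium and held overnight at 37 °C; medium-only wells served as background. DMSO stocks were diluted in medium to 3× final and added; cells incubated 72 h at 37 °C, 5% CO2. Viability read by CellTiter-Glo luminescence after 60 min at room temperature. IC50 from curve fit, mean of duplicate.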

Assay [1] deals with CDK2/Cyclin A2 (Homo sapiens) (UniProt P24941+P20248). In words: Inhibition of CDK2/Cyclin A (unknown origin) assessed as enzyme activity at 1 uM preincubated for 20 mins followed by ATP addition and measured after 120 mins in presence of [33P-gamma] ATP by hotspot kinase assay relative to control. The class given is protein-complex assay. Further details: scale not given: the % may be the effect or the level left. The note with it: time 140.0 min. The procedure, abridged: (§1)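 Radiometric filter-binding kinase assay, buffer pH 7.5 with 10 mM MgCl2 and 1% DMSO. Compound tested at a single 1.0 μM, preincubated 20 min at 25 °C. Reaction started with ATP/[γ-33P]ATP at 10 μM final, run 120 min at 25 °C. Remaining % enzyme activity reported, n=2.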

In another assay the target is CDK9/cyclin T1 (Homo sapiens, UniProt P50750). The experiment in a line: Inhibition of CDK9/Cyclin T1 (unknown origin) preincubated for 20 mins followed by ATP addition and measured after 120 mins in presence of [33P-gamma] ATP by hotspot kinase assay. The class given is protein-complex assay.
CDK9/cyclin T1, sequence (O60563 whole entry): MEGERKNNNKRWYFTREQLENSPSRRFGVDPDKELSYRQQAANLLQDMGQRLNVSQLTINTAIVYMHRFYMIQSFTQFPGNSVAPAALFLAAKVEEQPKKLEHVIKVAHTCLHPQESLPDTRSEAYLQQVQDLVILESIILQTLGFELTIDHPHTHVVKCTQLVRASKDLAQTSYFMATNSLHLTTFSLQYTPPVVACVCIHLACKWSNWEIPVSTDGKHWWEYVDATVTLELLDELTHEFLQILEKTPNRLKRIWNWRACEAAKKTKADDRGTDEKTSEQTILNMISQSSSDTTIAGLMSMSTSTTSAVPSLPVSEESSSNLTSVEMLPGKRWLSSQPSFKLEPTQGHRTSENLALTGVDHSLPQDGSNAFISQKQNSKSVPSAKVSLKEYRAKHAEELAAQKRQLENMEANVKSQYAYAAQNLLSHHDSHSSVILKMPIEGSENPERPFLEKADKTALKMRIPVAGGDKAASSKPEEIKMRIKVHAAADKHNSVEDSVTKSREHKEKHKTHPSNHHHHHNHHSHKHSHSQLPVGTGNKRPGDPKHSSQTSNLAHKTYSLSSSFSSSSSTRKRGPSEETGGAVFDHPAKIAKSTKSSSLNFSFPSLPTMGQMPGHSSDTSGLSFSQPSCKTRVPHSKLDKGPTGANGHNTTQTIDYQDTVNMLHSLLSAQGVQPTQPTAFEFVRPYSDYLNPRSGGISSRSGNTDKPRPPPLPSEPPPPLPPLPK
CDK9/cyclin T1, sequence (P50750 whole entry): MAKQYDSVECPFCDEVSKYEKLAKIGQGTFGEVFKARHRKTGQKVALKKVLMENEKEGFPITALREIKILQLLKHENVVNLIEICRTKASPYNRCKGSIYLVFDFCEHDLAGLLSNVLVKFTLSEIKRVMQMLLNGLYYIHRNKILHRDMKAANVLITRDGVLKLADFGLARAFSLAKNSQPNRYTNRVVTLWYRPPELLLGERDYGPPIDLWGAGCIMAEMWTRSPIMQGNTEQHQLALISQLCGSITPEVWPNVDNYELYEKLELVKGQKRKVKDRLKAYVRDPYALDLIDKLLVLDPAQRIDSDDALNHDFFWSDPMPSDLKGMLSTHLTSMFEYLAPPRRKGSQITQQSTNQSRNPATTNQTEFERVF
The next assay has as its target CDK2/Cyclin A2 (Homo sapiens, UniProt P24941). In words: Inhibition of CDK2/Cyclin A (unknown origin) preincubated for 20 mins followed by ATP addition and measured after 120 mins in presence of [33P-gamma] ATP by hotspot kinase assay. The class given is protein-complex assay. Summed up: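 Radiometric filter-binding assay: kinase and substrate in 20 mM Hepes pH 7.5, 10 mM MgCl2, 1 mM EGTA, 0.02% Brij35, 0.02 mg/mL BSA, 0.1 mM Na3VO4, 2 mM DTT, 1% DMSO. Compound (top 1/10/27 μM, 3-fold serial dilutions) preincubated 20 min at 25 °C. ATP plus [γ-33P]ATP added to 10 μM final, reacted 120 min at 25 °C. IC50 from curve fit, duplicate mean.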

Assay [2] has as its target CDK9/cyclin T1 (Homo sapiens) (UniProt O60563+P50750). The experiment in a line: Inhibition of CDK9/Cyclin T1 (unknown origin) assessed as enzyme activity at 1 uM preincubated for 20 mins followed by ATP addition and measured after 120 mins in presence of [33P-gamma] ATP by hotspot kinase assay relative to control. The class given is protein-complex assay. Further details: scale not given: the % may be the effect or the level left. As to conditions: time 140.0 min. The procedure, abridged:
as §1

In the case of `COc1ccc(-c2ccnc(Nc3ccc4c(N5CCOCC5)c(C(C)=O)c(=O)oc4c3)n2)cc1`, the IC50 with MV4-11 worked out at 6490 nM; at CDK9/cyclin T1, 81.7 nM. In addition, the Activity in assay [1] is 21.6%.
Turning to `CCN1CCN(c2c(C(C)=O)c(=O)oc3cc(Nc4ncc(F)c(-c5ccc(F)cc5OC)n4)ccc23)CC1`, the IC50 amounted to 550 nM in the assay on MV4-11, 305 nM on CDK2/Cyclin A2 and 1.2 nM at CDK9/cyclin T1.
In the case of `CC(=O)c1c(N2CCOCC2)c2ccc(Nc3nccc(-c4ccccc4C)n3)cc2oc1=O`, on CDK9/cyclin T1, the IC50 worked out at 489 nM.
For the molecule `CCN1CCN(c2c(C(C)=O)c(=O)oc3cc(Nc4nccc(-c5ccc(F)cc5OC)n4)ccc23)CC1`, the half-maximal inhibitory concentration (IC50) with MV4-11 was determined as 740 nM; on CDK9/cyclin T1, 10.5 nM. For the same molecule, in assay [1], the Activity came to 61.8%.
Take `COc1cccc(F)c1-c1ccnc(Nc2ccc3c(N4CCOCC4)c(C(C)=O)c(=O)oc3c2)n1`: the IC50 with MV4-11 is 520 nM; on CDK9/cyclin T1 it was 13.7 nM. Also, the Activity in assay [1] came to 58.7%.
Consider `COc1ccccc1-c1ccnc(Nc2ccc3c(N4CCNCC4)cc(=O)oc3c2)n1`, for which the IC50 in the assay with MV4-11 turned out to be 1340 nM; at CDK2/Cyclin A2 it was 3660 nM; on CDK9/cyclin T1, 25.3 nM.
In the case of `COc1ccccc1-c1ccnc(Nc2ccc3c(N4CCCNCC4)cc(=O)oc3c2)n1`, the figures for the half-maximal inhibitory concentration (IC50) in the assay with MV4-11, on CDK2/Cyclin A2 and at CDK9/cyclin T1 were 1680 nM, 2060 nM and 11.7 nM, respectively.
For the molecule `COc1cc(F)ccc1-c1ccnc(Nc2ccc3c(N4CCCCC4)c(C(C)=O)c(=O)oc3c2)n1`, the values for the half-inhibitory concentration (IC50) in the assay with MV4-11 and on CDK9/cyclin T1 were 730 nM and 6.5 nM, respectively. Besides, in assay [1], the Activity was 73.1%.
As to `COc1cccc(-c2ccnc(Nc3ccc4c(N5CCOCC5)c(C(C)=O)c(=O)oc4c3)n2)c1OC`, the IC50 in the assay with MV4-11 turned out to be 5070 nM. Also, the Activity in assay [2] is 51.7%.
`CCC(=O)c1c(N2CCOCC2)c2ccc(Nc3nccc(-c4ccc(F)cc4OC)n3)cc2oc1=O`: the half-maximal inhibitory concentration (IC50) worked out at 430 nM with MV4-11, 1090 nM on CDK2/Cyclin A2 and 3.6 nM at CDK9/cyclin T1.
For the molecule `CC(=O)c1c(N2CCOCC2)c2ccc(Nc3nccc(-c4ccccc4C(F)(F)F)n3)cc2oc1=O`, the IC50 at CDK9/cyclin T1 is 2490 nM.
On to `CC(=O)c1c(N2CCOCC2)c2ccc(Nc3nccc(-c4c(F)cccc4F)n3)cc2oc1=O`, for which the IC50 was > 10000 nM in the assay on MV4-11 and 267 nM on CDK9/cyclin T1.
As to `CC(=O)c1c(N2CCOCC2)c2ccc(Nc3cc(-c4ccccc4C(F)(F)F)ncn3)cc2oc1=O`, the Activity in assay [2] came out at 106%.
In the case of `CCC(=O)c1c(N2CCOCC2)c2ccc(Nc3ncc(F)c(-c4ccc(F)cc4OC)n3)cc2oc1=O`, the IC50 worked out at 420 nM in the assay with MV4-11, 338 nM at CDK2/Cyclin A2 and 0.7 nM on CDK9/cyclin T1.
Consider `COc1ccccc1-c1ccnc(Nc2ccc3c(N4CCOCC4)cc(=O)oc3c2)n1`, for which the half-inhibitory concentration (IC50) with MV4-11 worked out at 4570 nM; on CDK9/cyclin T1, 47.2 nM. Besides, the Activity in assay [1] worked out at 57.9%.
On to `COc1ccccc1-c1cc(Nc2ccc3c(N4CCOCC4)c(C(C)=O)c(=O)oc3c2)ncn1`, for which the IC50 with MV4-11 was > 10000 nM; at CDK2/Cyclin A2 it was 3420 nM; at CDK9/cyclin T1, 210 nM.
As for `CC(=O)c1c(N2CCOCC2)c2ccc(Nc3cc(-c4ccccc4)ncn3)cc2oc1=O`, the Activity in assay [2] was 104%.
Take `COc1ccc(F)cc1-c1ccnc(Nc2ccc3c(N4CCOCC4)c(C(C)=O)c(=O)oc3c2)n1`: the figures for the 50% inhibitory concentration (IC50) with MV4-11 and on CDK9/cyclin T1 were 1740 nM and 21.8 nM, respectively. Also, the Activity in assay [1] was 49.6%.
On to `CC(=O)c1c(N2CCOCC2)c2ccc(Nc3nccc(-c4ccccc4)n3)cc2oc1=O`, for which the IC50 at CDK9/cyclin T1 was 228 nM.
Take `COc1ccccc1-c1ccnc(Nc2ccc3c(C)c(C(C)=O)c(=O)oc3c2)n1`: the IC50 in the assay with MV4-11 worked out at 10200 nM; on CDK2/Cyclin A2 it was 451 nM; at CDK9/cyclin T1, 6.5 nM.
Consider `COc1cc(F)ccc1-c1nc(Nc2ccc3c(N4CCOCC4)c(C(C)=O)c(=O)oc3c2)ncc1Cl`, for which the figures for the 50% inhibitory concentration (IC50) in the assay on MV4-11, on CDK2/Cyclin A2 and on CDK9/cyclin T1 were 1010 nM, 401 nM and 3.6 nM, respectively.
Consider `CCc1ccccc1-c1ccnc(Nc2ccc3c(N4CCOCC4)c(C(C)=O)c(=O)oc3c2)n1`, for which the concentration for half-maximal inhibition (IC50) is 9840 nM in the assay on MV4-11 and 66.5 nM on CDK9/cyclin T1. Further, in assay [1], the Activity was determined as 40.5%.
Take `COc1ccccc1-c1ccnc(Nc2ccc3c(N4CCOCC4)c(C(C)=O)c(=O)oc3c2)n1`: the IC50 in the assay with MV4-11 worked out at 1010 nM; on CDK2/Cyclin A2, 1280 nM; on CDK9/cyclin T1, 3.1 nM.
In the case of `COc1cc(F)ccc1-c1ccnc(Nc2ccc3c(N4CCOCC4)cc(=O)oc3c2)n1`, the IC50 turned out to be 2280 nM with MV4-11, 1330 nM at CDK2/Cyclin A2 and 18.2 nM at CDK9/cyclin T1.
Consider `CCc1ccccc1-c1cc(Nc2ccc3c(N4CCOCC4)c(C(C)=O)c(=O)oc3c2)ncn1`, for which, in assay [2], the Activity was 90%.
Consider `COc1ccc(-c2ccnc(Nc3ccc4c(N5CCOCC5)c(C(C)=O)c(=O)oc4c3)n2)c(OC)c1`, for which the IC50 in the assay with MV4-11 is 820 nM; at CDK9/cyclin T1, 54.2 nM. Besides, the Activity in assay [1] was 46.3%.
With `COc1cc(F)ccc1-c1nc(Nc2ccc3c(N4CCOCC4)cc(=O)oc3c2)ncc1F`, the half-inhibitory concentration (IC50) with MV4-11 came out at 3110 nM; on CDK9/cyclin T1 it was 1.6 nM. Also, the Activity in assay [1] was determined as 22%.
The corresponding values for `COc1ccccc1-c1cc(Nc2ccc3c(C)c(C(C)=O)c(=O)oc3c2)ncn1` are > 10000 nM, 37.6 nM and 64.5%.
As for `CCc1c(N2CCOCC2)c2ccc(Nc3nccc(-c4ccccc4OC)n3)cc2oc1=O`, the IC50 in the assay on MV4-11 came to 4720 nM; at CDK2/Cyclin A2 it was 10900 nM; at CDK9/cyclin T1, 67.3 nM.
Regarding `COc1cc(F)ccc1-c1nc(Nc2ccc3c(N4CCN(C)CC4)c(C(C)=O)c(=O)oc3c2)ncc1F`, the half-inhibitory concentration (IC50) in the assay on MV4-11 was determined as 400 nM; on CDK2/Cyclin A2, 336 nM; on CDK9/cyclin T1, 1.5 nM.
Consider `CC(=O)c1c(N2CCOCC2)c2ccc(Nc3cc(-c4ccccc4C)ncn3)cc2oc1=O`, for which the Activity in assay [2] amounted to 92.2%.
Regarding `COc1cccc(-c2ccnc(Nc3ccc4c(N5CCOCC5)c(C(C)=O)c(=O)oc4c3)n2)c1`, the half-maximal inhibitory concentration (IC50) in the assay with MV4-11 came to 1490 nM; on CDK9/cyclin T1 it was 18.4 nM. Besides, the Activity in assay [1] came to 54.1%.
For `COc1cc(F)ccc1-c1nc(Nc2ccc3c(N4CCN(C)CC4)c(C(C)=O)c(=O)oc3c2)ncc1Cl`, the IC50 came to 1390 nM in the assay on MV4-11, 642 nM at CDK2/Cyclin A2 and 1.7 nM on CDK9/cyclin T1.
Regarding `COc1cc(F)ccc1-c1nc(Nc2ccc3c(N4CCCNCC4)c(C(C)=O)c(=O)oc3c2)ncc1F`, the IC50 in the assay with MV4-11 was found to be 420 nM; at CDK2/Cyclin A2, 496 nM; at CDK9/cyclin T1, 1.6 nM.
Regarding `COc1cc(F)ccc1-c1ccnc(Nc2ccc3c(N4CCN(C)CC4)c(C(C)=O)c(=O)oc3c2)n1`, the IC50 in the assay on MV4-11 is 520 nM; on CDK9/cyclin T1 it was 16.4 nM. Besides, the Activity in assay [1] worked out at 74.8%.
With `CC(=O)c1c(N2CCOCC2)c2ccc(Nc3nccc(-c4ccccc4[N+](=O)[O-])n3)cc2oc1=O`, the 50% inhibitory concentration (IC50) is > 10000 nM with MV4-11 and 2340 nM at CDK9/cyclin T1.

As usually defined, the IC50 is the point on the concentration scale where inhibition reaches its midpoint.

The record behind these values is ChEMBL document CHEMBL4765336, “Discovery of coumarin derivatives as potent and selective cyclin-dependent kinase 9 (CDK9) inhibitors with high antitumour activity” (Eur J Med Chem, 2020).
